Converted amounts (≈) assume the structure as drawn. The source made the active and inactive calls. The calls are words filed in the database; no cut-off is given here.
How the values were obtained:
[1] = biological target: T1, Penicillin-binding protein 1A (Escherichia coli K-12) (UniProt P02918); experiment: Inhibition of Escherichia coli PBP1a
T1 sequence (whole entry): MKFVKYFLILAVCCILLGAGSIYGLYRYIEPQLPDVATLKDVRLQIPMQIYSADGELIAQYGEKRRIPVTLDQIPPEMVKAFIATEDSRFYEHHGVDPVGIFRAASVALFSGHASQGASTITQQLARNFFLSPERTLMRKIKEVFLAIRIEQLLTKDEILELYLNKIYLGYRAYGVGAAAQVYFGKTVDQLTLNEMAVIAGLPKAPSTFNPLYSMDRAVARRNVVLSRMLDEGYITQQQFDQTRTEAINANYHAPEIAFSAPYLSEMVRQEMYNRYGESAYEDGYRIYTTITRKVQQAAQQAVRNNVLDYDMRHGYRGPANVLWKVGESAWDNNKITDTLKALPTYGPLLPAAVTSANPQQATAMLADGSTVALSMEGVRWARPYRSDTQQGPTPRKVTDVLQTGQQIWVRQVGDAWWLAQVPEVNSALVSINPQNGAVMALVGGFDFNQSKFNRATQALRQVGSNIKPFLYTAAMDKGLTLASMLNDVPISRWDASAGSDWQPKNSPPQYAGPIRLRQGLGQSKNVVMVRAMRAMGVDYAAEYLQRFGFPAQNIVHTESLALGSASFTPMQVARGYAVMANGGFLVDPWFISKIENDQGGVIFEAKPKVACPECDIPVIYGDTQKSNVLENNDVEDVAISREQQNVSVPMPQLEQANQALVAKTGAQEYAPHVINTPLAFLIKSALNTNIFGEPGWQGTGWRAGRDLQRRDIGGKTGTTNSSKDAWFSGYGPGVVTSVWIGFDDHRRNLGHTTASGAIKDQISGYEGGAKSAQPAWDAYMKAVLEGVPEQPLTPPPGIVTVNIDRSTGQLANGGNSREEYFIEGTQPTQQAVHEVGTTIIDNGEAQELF

[2] = biological target: T2, Peptidoglycan D,D-transpeptidase MrdA (Escherichia coli K-12) (UniProt P0AD65); experiment: (§1) Inhibition of bocillin-FL binding to Escherichia coli K12 NusA-fused/His6-tagged PBP2 (57 to 615 residues) expressed in Escherichia coli BL21(DE3) preincubated for 30 mins followed by bocillin-FL addition by RT-fluorescence anisotropy method
T2 sequence (whole entry): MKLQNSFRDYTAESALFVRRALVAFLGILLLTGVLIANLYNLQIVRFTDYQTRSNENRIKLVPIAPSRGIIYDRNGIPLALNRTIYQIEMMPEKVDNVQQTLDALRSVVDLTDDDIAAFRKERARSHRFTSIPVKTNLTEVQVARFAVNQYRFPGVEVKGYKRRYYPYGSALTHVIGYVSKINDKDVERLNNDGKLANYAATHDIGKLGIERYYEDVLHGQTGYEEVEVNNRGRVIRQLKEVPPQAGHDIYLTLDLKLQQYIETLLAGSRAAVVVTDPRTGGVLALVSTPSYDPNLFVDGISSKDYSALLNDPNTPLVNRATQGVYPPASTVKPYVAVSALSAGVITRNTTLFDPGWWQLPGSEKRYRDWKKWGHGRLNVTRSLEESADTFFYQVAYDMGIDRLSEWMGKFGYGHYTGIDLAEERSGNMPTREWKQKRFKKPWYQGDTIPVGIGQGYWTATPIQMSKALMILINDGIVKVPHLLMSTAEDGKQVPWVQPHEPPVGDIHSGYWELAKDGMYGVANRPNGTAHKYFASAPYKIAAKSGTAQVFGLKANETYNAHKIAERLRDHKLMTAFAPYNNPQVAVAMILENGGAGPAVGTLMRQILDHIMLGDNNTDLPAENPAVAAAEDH

Escherichia coli [3] = experiment: Inhibition of Escherichia coli PBP3
Pseudomonas aeruginosa [4] = experiment: Antibacterial activity against Pseudomonas aeruginosa UFR49 measured after 16 to 20 hrs by broth microdilution method; assay type: functional
[5] = biological target: T3, Penicillin-binding protein 1B (Escherichia coli K-12) (UniProt P02919); experiment: Inhibition of Escherichia coli PBP1b
T3 sequence (whole entry): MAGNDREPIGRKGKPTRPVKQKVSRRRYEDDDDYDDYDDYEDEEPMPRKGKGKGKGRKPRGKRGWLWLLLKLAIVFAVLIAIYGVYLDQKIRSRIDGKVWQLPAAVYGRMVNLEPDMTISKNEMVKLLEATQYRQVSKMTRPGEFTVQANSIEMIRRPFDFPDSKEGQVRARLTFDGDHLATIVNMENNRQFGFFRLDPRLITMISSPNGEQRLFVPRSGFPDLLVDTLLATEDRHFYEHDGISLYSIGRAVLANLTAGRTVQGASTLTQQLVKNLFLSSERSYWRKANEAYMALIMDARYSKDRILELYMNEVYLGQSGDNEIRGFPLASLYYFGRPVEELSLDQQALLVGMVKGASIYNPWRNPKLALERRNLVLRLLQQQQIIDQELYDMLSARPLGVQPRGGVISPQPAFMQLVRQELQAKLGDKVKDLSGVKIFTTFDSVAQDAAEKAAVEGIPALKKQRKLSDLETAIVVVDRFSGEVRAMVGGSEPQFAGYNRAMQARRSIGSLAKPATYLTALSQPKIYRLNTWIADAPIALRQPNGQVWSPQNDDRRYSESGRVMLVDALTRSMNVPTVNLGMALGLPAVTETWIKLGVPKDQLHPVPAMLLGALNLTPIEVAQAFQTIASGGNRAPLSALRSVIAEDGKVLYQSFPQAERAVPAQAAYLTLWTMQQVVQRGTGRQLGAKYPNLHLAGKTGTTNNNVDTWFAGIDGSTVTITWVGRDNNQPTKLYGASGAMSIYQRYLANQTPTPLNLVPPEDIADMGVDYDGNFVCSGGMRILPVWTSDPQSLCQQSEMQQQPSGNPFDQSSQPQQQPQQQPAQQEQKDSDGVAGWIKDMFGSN

Escherichia coli [6] = experiment: Antibacterial activity against Escherichia coli clinical isolates measured after 16 to 20 hrs by broth microdilution method; assay type: functional
Procedure, shortened: (§2)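 Broth microdilution MICs following CLSI M7-A7, run against genotyped carbapenem-resistant E. coli and P. aeruginosa strains.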

Bacteria [7] = experiment: Inhibition of bacterial beta-lactamase SHV-1
[8] = biological target: T4, Peptidoglycan D,D-transpeptidase MrdA (Escherichia coli K-12, UniProt P0AD65); experiment: as §1
T4 sequence (P0AD65 whole entry): T2 sequence (whole entry)

[9] = biological target: Beta-lactamase TEM (Bacteria) (UniProt P62593); experiment: Inhibition of bacterial beta-lactamase TEM-1
Sequence of Beta-lactamase TEM (Bacteria) (P62593 whole entry): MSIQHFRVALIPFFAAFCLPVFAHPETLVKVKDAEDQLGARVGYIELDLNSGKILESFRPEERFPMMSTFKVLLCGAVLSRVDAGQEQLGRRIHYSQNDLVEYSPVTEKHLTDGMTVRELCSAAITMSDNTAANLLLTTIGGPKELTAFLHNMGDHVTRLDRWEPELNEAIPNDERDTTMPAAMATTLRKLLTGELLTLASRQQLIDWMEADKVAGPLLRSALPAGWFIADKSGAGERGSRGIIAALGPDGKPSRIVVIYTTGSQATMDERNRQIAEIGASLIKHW

Enterobacter cloacae = experiment: Inhibition of Enterobacter cloacae P99 AmpC
Bacteria [10] = experiment: Inhibition of bacterial beta-lactamase CTX-M-15
Bacteria [11] = experiment: Inhibition of bacterial OXA-15
Bacteria [12] = experiment: Inhibition of bacterial CMY-37
[13] = biological target: T1, Penicillin-binding protein 1A (Escherichia coli K-12); experiment: Inhibition of Escherichia coli PBP1a up to 200 uM
Escherichia coli [14] = experiment: Antibacterial activity against Escherichia coli UFR39 measured after 16 to 20 hrs by broth microdilution method; assay type: functional; procedure, shortened: as §2
Escherichia coli [15] = experiment: Inhibition of Escherichia coli PBP3 up to 200 uM
Pseudomonas aeruginosa [16] = experiment: Antibacterial activity against Pseudomonas aeruginosa clinical isolates measured after 16 to 20 hrs by broth microdilution method; assay type: functional; procedure, shortened: as §2
[17] = biological target: T5, Penicillin-binding protein 1B (Pseudomonas aeruginosa) (UniProt Q9X6W0); experiment: Inhibition of Pseudomonas aeruginosa PBP1b up to 200 uM
T5 sequence (whole entry): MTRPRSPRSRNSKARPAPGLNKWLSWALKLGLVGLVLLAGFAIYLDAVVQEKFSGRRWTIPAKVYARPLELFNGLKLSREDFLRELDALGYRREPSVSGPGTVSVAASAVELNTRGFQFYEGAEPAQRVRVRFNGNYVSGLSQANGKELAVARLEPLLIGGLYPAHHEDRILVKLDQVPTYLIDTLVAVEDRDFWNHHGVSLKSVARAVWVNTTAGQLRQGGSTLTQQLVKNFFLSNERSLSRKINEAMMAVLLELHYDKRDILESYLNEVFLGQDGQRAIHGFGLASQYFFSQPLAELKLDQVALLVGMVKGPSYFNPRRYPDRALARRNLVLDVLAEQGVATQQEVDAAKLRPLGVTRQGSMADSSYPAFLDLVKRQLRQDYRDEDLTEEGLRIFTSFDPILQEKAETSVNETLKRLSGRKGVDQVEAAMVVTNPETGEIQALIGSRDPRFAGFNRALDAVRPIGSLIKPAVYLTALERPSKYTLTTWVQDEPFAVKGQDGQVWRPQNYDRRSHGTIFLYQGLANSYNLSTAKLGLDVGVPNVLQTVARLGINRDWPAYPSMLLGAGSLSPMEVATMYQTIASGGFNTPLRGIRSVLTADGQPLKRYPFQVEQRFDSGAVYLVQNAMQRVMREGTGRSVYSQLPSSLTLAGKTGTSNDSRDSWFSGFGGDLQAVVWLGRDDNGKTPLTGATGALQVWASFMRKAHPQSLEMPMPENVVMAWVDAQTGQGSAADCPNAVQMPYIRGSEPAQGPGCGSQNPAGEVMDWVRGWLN

[18] = biological target: T3, Penicillin-binding protein 1B (Escherichia coli K-12); experiment: Inhibition of Escherichia coli PBP1b up to 200 uM
Bacteria [19] = experiment: Inhibition of bacterial beta-lactamase KPC-2
[20] = biological target: Penicillin-binding protein 3 (Pseudomonas aeruginosa) (UniProt Q51504); experiment: Inhibition of Pseudomonas aeruginosa PBP3 up to 200 uM
Sequence of Penicillin-binding protein 3 (Pseudomonas aeruginosa) (Q51504 as listed by the source): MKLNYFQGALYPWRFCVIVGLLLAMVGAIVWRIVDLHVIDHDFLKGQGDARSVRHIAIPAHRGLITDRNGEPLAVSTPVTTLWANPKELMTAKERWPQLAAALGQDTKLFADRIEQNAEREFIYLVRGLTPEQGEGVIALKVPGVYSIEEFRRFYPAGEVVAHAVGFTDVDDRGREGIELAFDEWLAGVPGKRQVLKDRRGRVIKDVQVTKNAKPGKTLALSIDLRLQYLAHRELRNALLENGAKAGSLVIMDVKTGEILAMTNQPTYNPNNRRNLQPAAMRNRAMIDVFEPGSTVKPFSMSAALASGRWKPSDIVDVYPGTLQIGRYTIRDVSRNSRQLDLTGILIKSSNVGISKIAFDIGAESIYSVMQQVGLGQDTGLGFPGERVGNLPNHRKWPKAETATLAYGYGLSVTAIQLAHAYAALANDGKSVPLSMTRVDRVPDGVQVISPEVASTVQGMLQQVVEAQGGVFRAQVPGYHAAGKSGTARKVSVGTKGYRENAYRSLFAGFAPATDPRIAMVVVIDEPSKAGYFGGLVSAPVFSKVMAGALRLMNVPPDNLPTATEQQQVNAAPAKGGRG

[21] = biological target: T2, Peptidoglycan D,D-transpeptidase MrdA (Escherichia coli K-12); experiment: Binding affinity to Escherichia coli K12 NusA-fused/His6-tagged PBP2 (57 to 615 residues) expressed in Escherichia coli BL21(DE3) assessed as melting temperature at protein to compound ratio of 1:10 measured after 30 mins using SYPRO orange dye by RT-PCR-based fluorescence assay (reference value: 47 +/- 0.5 degC)
Procedure, shortened: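 Thermal unfolding was monitored with SYPRO Orange dye in a real-time PCR instrument, at a protein/ligand ratio of 1/10. Tm was taken at the inflexion point of the denaturation curve and reported ±0.5 °C.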

[22] = biological target: Penicillin-binding protein 1A (Pseudomonas aeruginosa PAO1) (UniProt Q07806); experiment: Inhibition of Pseudomonas aeruginosa PBP1a up to 200 uM
Sequence of Penicillin-binding protein 1A (Pseudomonas aeruginosa PAO1) (Q07806 whole entry): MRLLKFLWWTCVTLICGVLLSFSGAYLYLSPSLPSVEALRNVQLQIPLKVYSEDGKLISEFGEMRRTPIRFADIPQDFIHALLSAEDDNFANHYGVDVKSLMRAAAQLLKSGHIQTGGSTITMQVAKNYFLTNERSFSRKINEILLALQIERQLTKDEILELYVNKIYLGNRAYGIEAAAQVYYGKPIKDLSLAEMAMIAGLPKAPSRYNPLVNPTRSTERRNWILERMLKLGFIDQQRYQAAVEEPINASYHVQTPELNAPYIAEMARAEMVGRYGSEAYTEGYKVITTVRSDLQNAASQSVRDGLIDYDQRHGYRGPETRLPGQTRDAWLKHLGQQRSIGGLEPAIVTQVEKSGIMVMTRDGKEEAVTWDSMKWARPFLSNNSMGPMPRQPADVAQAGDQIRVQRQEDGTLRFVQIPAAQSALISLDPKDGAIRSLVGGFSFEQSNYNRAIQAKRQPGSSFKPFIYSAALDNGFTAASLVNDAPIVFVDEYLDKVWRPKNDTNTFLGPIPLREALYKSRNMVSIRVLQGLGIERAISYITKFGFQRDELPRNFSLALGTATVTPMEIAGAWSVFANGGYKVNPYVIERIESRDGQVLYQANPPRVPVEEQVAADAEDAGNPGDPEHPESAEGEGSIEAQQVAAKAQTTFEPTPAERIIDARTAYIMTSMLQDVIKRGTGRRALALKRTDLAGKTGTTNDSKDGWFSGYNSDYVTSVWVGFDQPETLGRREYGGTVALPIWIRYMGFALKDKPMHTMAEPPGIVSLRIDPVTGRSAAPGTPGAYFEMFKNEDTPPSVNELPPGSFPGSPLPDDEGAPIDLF

Bacteria [23] = experiment: Inhibition of bacterial OXA-48

| inhibition [1] | inhibition [2] | inhibition (Escherichia coli [3]) | MIC (Pseudomonas aeruginosa [4]) | inhibition [5] | IC50 [8] | MIC (Escherichia coli [14]) | Structure (SMILES) | MIC50 (Escherichia coli [6]) | MIC90 (Escherichia coli [6]) | MIC50 (Pseudomonas aeruginosa [16]) | MIC90 (Pseudomonas aeruginosa [16]) | other results |
| --- | --- | --- | --- | --- | --- | --- | --- | --- | --- | --- | --- | --- |
| inactive | Active | inactive | > 32 mg/L | inactive | – | – | O=C1N2CC=C(c3cccnc3)C(C2)N1OS(=O)(=O)[O-].[Na+] (configuration not stated) | – | – | – | – | – |
| inactive | Active | inactive | > 32 mg/L | inactive | – | – | O=C1N2CC=C(c3ccccn3)C(C2)N1OS(=O)(=O)[O-].[Na+] (configuration not stated) | – | – | – | – | – |

Further lines, the compound ahead of its results:

| Structure (SMILES) | inhibition [1] | inhibition [2] | inhibition (Escherichia coli [3]) | MIC (Pseudomonas aeruginosa [4]) | inhibition [5] | IC50 [8] | MIC (Escherichia coli [14]) | MIC50 (Escherichia coli [6]) | MIC90 (Escherichia coli [6]) | MIC50 (Pseudomonas aeruginosa [16]) | MIC90 (Pseudomonas aeruginosa [16]) | other results |
| --- | --- | --- | --- | --- | --- | --- | --- | --- | --- | --- | --- | --- |
| NC[C@@H]1C=C(c2cnco2)[C@@H]2CN1C(=O)N2OS(=O)(=O)O (relative stereo) | inactive | – | inactive | 2 mg/L (≈ 6.32 µM) | inactive | 0.01 µM | 0.016 mg/L (≈ 0.0506 µM) | 0.031 mg/L (≈ 0.098 µM) | > 32 mg/L | 1 mg/L (≈ 3.16 µM) | 16 mg/L (≈ 50.6 µM) | inhibition (Bacteria [7]): Active; inhibition [9]: Active; inhibition (Enterobacter cloacae): Active; inhibition (Bacteria [10]): Active; inhibition (Bacteria [11]): Active; inhibition (Bacteria [12]): Active; inhibition [13]: inactive; inhibition (Escherichia coli [15]): inactive; inhibition [17]: inactive; inhibition [18]: inactive; inhibition (Bacteria [19]): Active; inhibition [20]: inactive; Tm [21]: 55.5 °C; inhibition [22]: inactive; inhibition (Bacteria [23]): Active |
| CC(C)(O/N=C(\C(=O)N[C@@H]1C(=O)N2C(C(=O)[O-])=C(C[n+]3ccccc3)CS[C@H]12)c1csc(N)n1)C(=O)O [CEFTAZIDIME] | – | – | – | 64 mg/L (≈ 117 µM) | – | – | > 256 mg/L | > 32 mg/L | > 32 mg/L | > 32 mg/L | > 32 mg/L | – |
| O=C1N2CCCC(C2)N1OS(=O)(=O)[O-].[Na+] (configuration not stated) | inactive | – | inactive | > 32 mg/L | inactive | > 200 µM | > 32 mg/L | – | – | – | – | – |
| O=C1N2CC=C(c3ccncc3)C(C2)N1OS(=O)(=O)[O-].[Na+] (configuration not stated) | inactive | Active | inactive | > 32 mg/L | inactive | – | – | – | – | – | – | – |

From ChEMBL document CHEMBL4350960, “Structural Basis for E. coli Penicillin Binding Protein (PBP) 2 Inhibition, a Platform for Drug Design” (J Med Chem, 2019)
